Compounds with a hit are over-represented: about 2.3% of the library has one in this group of screens.
bovine MsrA act: activators of bovine methionine sulfoxide reductase A; purified bovine MsrA, absorbance read-out; activation, % at 10.6 µM; 360,000 tested, 0.3% active; AID 602163; in the data active = activation above about 7.5%;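 also: 0% = vehicle and 100% = reference activator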
MC4R ag barr: agonists of human melanocortin 4 receptor (MC4R) beta-arrestin | P32245 | U2OS MC4R beta-arrestin complementation, luminescence; percent of melanotan II response, DMSO zero | activation, % at 8.9 µM | 360,000 tested, 0.98% active | AID 540308;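 active = activation above a per-plate cutoff, the mean activation of sample wells on that plate plus 3 SD, cut at about 8% in these data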
Target sequence (P32245 whole entry, looked up): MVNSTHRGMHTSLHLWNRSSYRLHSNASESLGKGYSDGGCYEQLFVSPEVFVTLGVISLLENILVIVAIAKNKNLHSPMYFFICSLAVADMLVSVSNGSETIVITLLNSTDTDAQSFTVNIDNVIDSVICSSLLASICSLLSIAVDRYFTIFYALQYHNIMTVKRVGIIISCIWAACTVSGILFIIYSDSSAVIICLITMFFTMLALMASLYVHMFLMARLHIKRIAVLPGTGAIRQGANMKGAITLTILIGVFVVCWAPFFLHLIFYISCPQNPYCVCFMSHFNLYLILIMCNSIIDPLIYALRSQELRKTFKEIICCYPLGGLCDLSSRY
MsrA inh: inhibitors of bovine MsrA | purified bovine MsrA, absorbance read-out | inhibition, % at 15.5 µM | 360,000 tested, 0.75% active | AID 651718;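 also: 0% = vehicle wells with enzyme and 100% = reference inhibitor wells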
MC4R antag cAMP: human MC4R antagonism in cAMP assay | 360,000 tested, 0.48% active | MC4R-expressing cells, MTII-stimulated cAMP, LANCE TR-FRET | inhibition, % at 6.5 µM | P32245;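 active = inhibition above its plate's cutoff, the mean of tested wells on that plate plus 3 SD, cut at about 29% in these data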;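 also: 0% = Melanotan II alone and 100% = Melanotan II plus saturating MCL0020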
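system = U2OS cells with stable human MC4R expression | also added = Melanotan II challenge after compound preincubation | dosing = one concentration, 6.5 µM nominal | incubation = compound 30 min, challenge 1 h, detection 1 h | measured by = TR-FRET with Eu-cAMP and labeled anti-cAMP, 671 nm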
MsrA conf: confirmation of bovine MsrA inhibitors. shares compounds with MsrA inh. 2,300 tested, 41% active. purified bovine MsrA, absorbance read-out. inhibition, % at 15.5 µM;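 also: coupled to thioredoxin reductase with NADPH and selenocystamine and DMSO as substrate; 0% = vehicle only and 100% = full effect of reference inhibitor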
* = called active by the depositor; / = no result shown. Rule as the data show it, unless noted: active = inhibition above about 4.5%; inactive = the rest.

SMILES | bovine MsrA act | MC4R ag barr | MsrA inh | MC4R antag cAMP | MsrA conf
Cc1cc(C)cc(Nc2ccc([N+](=O)[O-])nc2[N+](=O)[O-])c1 | -1.5 | -1.0 | 18.7* | -1.8 | 16.5*
Cc1sc(NC(=O)C2C3CCC(C3)C2C(=O)O)c(C(N)=O)c1-c1ccc(C(C)(C)C)cc1 (stereo unspecified) | -1.2 | -1.7 | -0.2 | 8.7 | /
Cc1ccc(S(=O)(=O)NC(C)(C)CN2CCCCC2)cc1 | -11.4 | 0.3 | 0.6 | -7.0 | /
Cc1c(Cl)c([N+](=O)[O-])nn1CC(=O)N1CCCc2ccccc21 | -4.0 | -2.6 | -1.4 | -0.4 | /
CN(C)c1ccc(/C=N/NC(=O)c2ccc3nc[nH]c3c2)cc1 | -3.3 | -3.0 | 4.9* | -15.3 | 4.9*
OCc1cn(-c2ccc(Cl)cc2)nn1 | -1.1 | -1.2 | 1.7 | -2.5 | /
O=C(O)CNC(=O)/C(=C/c1ccco1)NC(=O)/C=C/c1ccccc1 | 1.9 | -1.8 | -0.2 | 5.5 | /
CCc1cc(-c2[nH]ncc2-c2ccc(OC)cc2)c(O)cc1O | -0.9 | -1.2 | 7.1* | 4.0 | 2.8
COc1ccc(C2=CC(=O)CC(C)(C)C2)cc1OC | -10.8 | 0.8 | 4.8* | -7.1 | 2.2
COc1ccc2[nH]c3c(Cl)ncnc3c2c1 | -8.6 | -0.4 | -0.3 | -15.6 | /
CCOC(=O)c1ccc2cccc(C)n2c1=O | -9.6 | 0.0 | / | -2.2 | /
O=C(N/N=C/c1ccc[nH]1)c1ccc(O)cc1 | -3.1 | -0.1 | 5.3* | -3.0 | 3.6
NS(=O)(=O)c1ccc(NC(=O)COC(=O)COc2ccc3ccccc3c2)cc1 | -8.7 | 0.1 | 0.6 | 7.9 | /
CCn1cc(/C=C(\NC(=O)c2ccc(OC)c(OC)c2)C(=O)NCCCO)c2ccccc21 | -3.3 | -1.8 | 5.8* | 17.5 | 3.6
O=C(/C=C/c1cccs1)Nc1scc(-c2ccccc2)c1C(=O)O | -9.1 | -0.2 | 11.3* | 5.9 | 5.6*
CC(=O)c1cccc(Nc2cc(C)nc3c(C)cc(C)cc23)c1 | -6.5 | -3.2 | 5.9* | 0.6 | 1.6
CCc1ccc(C2NC(=O)c3ccccc3O2)cc1 (stereo unspecified) | -2.5 | -0.7 | -0.3 | 0.4 | /
S=C1NC2(CCCCC2)Nc2ccccc21 | -6.2 | -3.5 | 6.4* | 3.1 | 7.2*
CCSc1nc(N2CCOCC2)c2c(c1C#N)CCCC2 | -4.6 | -0.4 | 13.0* | -7.3 | 13.1*
N#CC1=C(N)Oc2ccc3ccc(O)cc3c2C1c1cccnc1 (stereo unspecified) | -5.7 | -1.4 | 6.7* | -7.0 | 6.6*
Cc1ccc(S(=O)(=O)Nc2nc3c(s2)C(=O)CC(C)(C)C3)cc1 | -12.2 | 2.0 | 6.7* | -1.4 | 2.9
Cc1cc(N/N=C/c2ccc(N(C)C)cc2)c2ccccc2n1 | -4.0 | 0.4 | 5.0* | 6.0 | 1.3
Cc1cc(C)nc(NS(=O)(=O)c2ccc(N/C=C3\CCCC3=O)cc2)n1 | -8.1 | -1.0 | 5.2* | -2.3 | 5.5*
CC(=O)c1cnc(Nc2cccc(Cl)c2Cl)s1 | 2.6 | -0.6 | 4.8* | 4.7 | 1.6
CCn1c(C)nc2cc(C(=O)N/N=C/c3ccc(OC)cc3)ccc21 | -15.7 | 3.7 | 4.2 | -10.5 | /
SMILES | bovine MsrA act | MC4R ag barr | MsrA inh | MC4R antag cAMP | MsrA conf
CCNC(=S)N/N=C(\C)c1cc2ccccc2o1 | -11.1 | -0.6 | 5.6* | 2.4 | 6.3*
C/C(=N\Nc1ccc(C(=O)O)cc1)c1ccc(-n2ccnc2)cc1 | -2.9 | -2.0 | 6.5* | -5.1 | 4.5*
O=C(N/N=C/C=N/NC(=O)c1ccco1)c1ccco1 | -13.3 | -2.5 | 7.6* | -9.3 | 6.1*
Cc1c(-c2ccc(F)cc2)nc(N)c(C#N)c1-c1cccnc1 | -4.2 | 0.6 | 1.6 | 10.4 | /
CC(=NCc1cccnc1)C1=C(O)c2ccccc2C1=O | -4.3 | -0.5 | 4.9* | 1.3 | 3.0
Cc1cc(C(=O)N/N=C/c2sccc2C)no1 | -4.5 | -1.6 | 2.7 | 10.9 | /
CC(=O)c1ccc(-c2ccc(C(=O)NC3CC(C)(C)NC(C)(C)C3)o2)cc1 | -4.5 | -2.7 | 5.4* | -1.3 | 5.3*
COc1ccc(/C=N/Nc2nn3cnnc3c3ccccc23)cc1 | -1.8 | -2.4 | 5.1* | -9.3 | 3.9
COc1ccc(S(=O)(=O)N2CCN(C(=O)COc3ccccc3)CC2)cc1 | -5.7 | 1.0 | 0.2 | -2.9 | /
CN(C(=O)NC1CC(=O)N(c2ccc3c(c2)OCCO3)C1)c1ccccc1 (stereo unspecified) | -3.8 | -3.2 | -0.5 | 0.7 | /
Cc1ccc(NC(=S)NCCCN2CCOCC2)cc1C | -2.6 | -0.1 | -0.8 | -0.9 | /
COc1cc(/C=C/c2ccc3cccc([N+](=O)[O-])c3n2)ccc1OCC(=O)O | -4.6 | -1.0 | 5.8* | -8.3 | 2.3
CCc1ccc(/C=C2/SC(=S)N(CCC(=O)NCCCN3CCOCC3)C2=O)cc1 | -0.8 | -4.3 | 0.3 | -3.4 | /
N#C/C(=C\c1ccccc1C(F)(F)F)C(=O)Nc1ccccc1 | -3.2 | -1.1 | 0.9 | 11.9 | /
Cc1ccccc1C(=O)NC(=S)N(C)CCc1ccccn1 | -0.1 | 0.4 | -1.2 | 4.2 | /
Cc1cc(/C=C(\C#N)C(=O)Nc2ccccc2F)c(C)[nH]1 | 0.2 | -3.0 | 4.7* | -0.1 | 3.2
CCOC(=O)CSc1nc(=O)n2ccc(C)cc2n1 | -4.3 | -2.6 | 4.7* | 5.0 | 0.2
O=C(c1ccc(S(=O)(=O)NCc2ccco2)cc1)N1CCN(c2ccc(F)cc2)CC1 | -5.3 | -0.8 | 0.6 | -4.4 | /
C/C(=N\NC(=O)NC1CCCCC1)C1CCCCC1 | -1.6 | 5.4 | -0.2 | 8.4 | /
CCc1ccc(C(=O)CCC(=O)Nc2cccc(S(=O)(=O)N3CCCCC3)c2)cc1 | -7.4 | -0.8 | 0.6 | -0.2 | /
COc1ccc(/C=C/C(=O)Nc2nc(C)c(C(=O)N(C)C)s2)cc1 | -6.3 | -0.2 | 5.4* | 9.8 | 6.5*
CCOC(=O)c1cccc(N/C=C/C(=O)c2ccc(OC)c(OC)c2)c1 | -12.2 | -0.2 | 1.9 | 2.8 | /
COc1ccc(/C=C/C(=O)Nc2ccncc2)cc1OC | -7.5 | -2.9 | 5.8* | -0.4 | 3.7
CS(=O)(=O)c1ccc2nc(NC(=O)c3ccccc3)sc2c1 | -0.3 | -1.4 | 1.0 | 6.0 | /
Cc1c(N2C(=O)/C(=C/C3CC=CCC3)SC2=S)c(=O)n(-c2ccccc2)n1C (stereo unspecified) | 0.6 | -0.7 | 2.2 | 25.2 | /
CC(=O)c1c(C)[nH]c(C(=O)OCc2cc(=O)n3cc(Br)ccc3n2)c1C | 0.6 | 1.4 | 0.7 | 3.3 | /
COc1ccc(OC)c2sc(NC(=O)CCS(=O)(=O)c3ccccc3)nc12 | -1.1 | -0.6 | -0.7 | 1.5 | /
Cn1cc(/C=C(\NC(=O)c2ccccc2)C(=O)NCCCN2CCOCC2)c2ccccc21 | -6.5 | -1.7 | 6.8* | 5.8 | 5.3*
CCc1ccccc1N1CC(C(=O)N2Cc3ccccc3CC2C(N)=O)CC1=O (stereo unspecified) | -2.2 | -0.9 | -0.6 | 10.5 | /
COc1cc(/C=N/N=C2/NC(=O)C(c3ccccc3)S2)ccc1O (stereo unspecified) | -9.7 | -1.7 | 4.9* | 11.1 | 4.1
